Source: PubChem BioAssay (several laboratories)
JMJD2C inh – inhibitors of human GASC-1 (JMJD2C) demethylase | 330,000 tested, 0.069% active | GST-JMJD2C(1-420) H3K9me3 demethylation, DELFIA europium | AID 2099 | Q9H3R0 | inhibition, % at 2.35 µM;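 active means more than half of a compound's replicate wells show inhibition beyond 50%, single wells judged on their own value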;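 further: signal counts dimethyl H3K9 product captured on neutravidin plate; 0% = median of DMSO wells and 100% = 0.3 times that DMSO median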
T cell HTS – T cell immune modulation candidate | AID 2052 | response (vesicle binding), % at 7 µM | 330,000 tested, 0.068% active | 2C CD8+ T cell-vesicle binding, flow cytometry; active compounds read low;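 active means response, share of CD8 T cells binding vesicles, and their 90th percentile fluorescence all below set limits, cut at about 80% in these data, passing the limit was not always enough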;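 further: values below 100% mean blocked vesicle binding to the CD8+ T cells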
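Incubation: binding step 1.5 h, 37 °C, antibody labelling 20 min, ice; system: murine 2C transgenic CD8+ T lymphocytes; technique: cytometric PE anti-B7-1 and Alexa647 anti-CD8 signals after 1% paraformaldehyde fixation; also added: QL9-charged Drosophila Ld/ICAM-1/B7-1 vesicles; control set: naked versus QL9-loaded vesicles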
GRIN3A LBD mod – modulates the human NR3A ligand-binding domain; NR3A LBD differential scanning fluorimetry, Tm shift; 0% = protein alone, 100% = glycine-bound protein; Tm shift relative to glycine control, % at 25 µM; 340,000 tested, 2.5% active;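 active means melting temperature shift of at least 10% of the positive control shift, at one fixed dose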
Rtt109 Vps75 – inhibitors of Candida albicans Rtt109/Vps75 histone acetyltransferase; Q5AAJ8; purified Rtt109/Vps75, ThioGlo CoA-SH fluorescence, 4 h; inhibition, % at 34.9 µM; 330,000 tested, 0.16% active;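 active means inhibition of at least 50% in every replicate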
Target sequence (Q5AAJ8 whole entry, looked up): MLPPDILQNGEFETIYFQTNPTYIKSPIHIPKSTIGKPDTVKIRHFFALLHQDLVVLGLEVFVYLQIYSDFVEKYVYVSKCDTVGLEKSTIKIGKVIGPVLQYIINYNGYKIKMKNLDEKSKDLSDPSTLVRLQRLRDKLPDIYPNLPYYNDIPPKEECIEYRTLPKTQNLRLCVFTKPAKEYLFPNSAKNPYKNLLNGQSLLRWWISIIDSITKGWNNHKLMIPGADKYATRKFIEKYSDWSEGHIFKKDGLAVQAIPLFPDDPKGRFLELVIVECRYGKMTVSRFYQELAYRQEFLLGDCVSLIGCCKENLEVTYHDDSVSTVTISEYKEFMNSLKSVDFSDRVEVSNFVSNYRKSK
An asterisk follows results filed as active; i = inactive; . = not tested or not shown. An excerpt weighted towards active compounds, which were near 2.8% of everything screened.

SMILES	JMJD2C inh	T cell HTS	GRIN3A LBD mod	Rtt109 Vps75
O=C(CN1C(=O)NC2(CCc3ccccc32)C1=O)Nc1ccccc1Cl (stereo unspecified)	-0.6	249.3	-1.1	4.0
O=C(CCSc1ccccc1)NCC1CCCO1 (stereo unspecified)	-1.2	332.4	17.4*	-6.1
Cc1ccc(OCC(=O)O/N=C(\N)Cc2ccc(Cl)cc2)cc1	23.8	182.9	0.9	-10.8
COc1ccccc1C(=O)NC1CCN(C(=O)Nc2ccc(F)cc2)CC1	4.0	340.4	-2.2	11.7
Cc1ccccc1NC(=O)CSc1nc(O)cc(=O)n1C	6.0	592.8	12.5*	-8.2
CC1CN(c2ccccn2)C(C)CN1C(=S)Nc1ccccc1 (stereo unspecified)	.	.	0.5	-11.4
S=c1nc[nH]c2c1[nH]c1ccccc12	-0.4	343.0	5.2	1.0
Cc1ccc(C)c(C(=O)CN2C(=O)NC3(CCCCCC3)C2=O)c1	.	.	2.1	-0.8
Cc1ccc2c(c1)[C@@H]1CN(C)CC[C@@H]1N2S(=O)(=O)c1ccc(F)cc1	-4.5	328.9	14.5*	-3.5
CC(=O)c1cccc(NS(=O)(=O)c2ccc(N/C=C\C(=O)c3ccc(F)cc3)cc2)c1	1.9	366.4	1.1	0.3
O=C(c1ccccc1)N1CCN=C1SCc1ccc([N+](=O)[O-])cc1	-1.9	195.4	24.2*	24.8
COc1cc(/C=N/NC(=O)c2cc(-c3cccc(OC(C)C)c3)nc3ccccc23)ccc1O	-3.6	467.2	11.0*	1.2
CCn1c(=O)n(CC(=O)NCc2ccco2)c(=O)c2ccccc21	0.4	143.4	11.0*	-1.3
Cc1ccc(C(=O)Nc2ccc(C(=O)N/N=C/c3c[nH]c4ccccc34)cc2)cc1	5.3	370.7	31.3*	6.1
C=CCN1C(=O)/C(=C/c2ccc(OC(C)=O)c(OCC)c2[N+](=O)[O-])SC1=S	0.0	.	4.1	-4.0
COc1ccc(/C=N/NC(=O)c2cc(-c3ccc4c(c3)OCO4)n[nH]2)cc1OC	2.3	305.7	25.3*	-35.6
CC1CCCN(S(=O)(=O)c2ccc(C(=O)Nc3nnc(-c4ccco4)o3)cc2)C1 (stereo unspecified)	-2.0	466.5	-9.3	1.0
COc1ccc(NC(=S)NNc2ccc([N+](=O)[O-])cc2S(=O)(=O)Nc2ccc(C)cc2C)cc1	-3.8	288.3	22.5*	4.1
C[C@H](CO)N1C[C@H](C)[C@H](CN(C)S(C)(=O)=O)Oc2c(cccc2N(C)C)C1=O	8.8	826.3	-1.5	1.3
O=C(N/N=C/c1ccccn1)c1sc2ccccc2c1Cl	5.4	976.9	-3.1	41.4
COCCCNC(=O)Cn1cnc(C(=O)Nc2ccc(C)c(C)c2)n1	.	.	-1.0	3.6
COc1ccc(NS(=O)(=O)c2ccc(N3CCCC3)c(NC(=S)Nc3cccc(C)c3C)c2)cc1	6.4	161.4	3.5	10.5
CCc1cccc(CC)c1NC(=O)C1CCN(C(=O)c2ccco2)CC1	9.8	192.2	0.3	-1.7
CCOC(=O)C(Cc1ccc(NC(C)=O)cc1)N1C(=O)c2ccccc2C1=O (stereo unspecified)	4.7	193.8	-0.3	5.1
CC(C)(C)OC(=O)N1CCC[C@H]1c1nnc(SCC(=O)Nc2cccc(Cl)c2)o1	2.4	97.8	-1.9	-2.1
SMILES	JMJD2C inh	T cell HTS	GRIN3A LBD mod	Rtt109 Vps75
O=C(/C=C/c1ccc(O)c([N+](=O)[O-])c1)c1ccc2ccccc2c1	-25.5	111.5	-1.5	-0.2
CCOc1ccc(S(=O)(=O)N2CCCC(C(=O)N3CCN(c4ccccc4)CC3)C2)cc1 (stereo unspecified)	4.1	192.6	-0.9	7.0
CN(C(=O)CSc1nc2ccccc2n1C)C1CCS(=O)(=O)C1 (stereo unspecified)	-8.4	i	-0.8	-1.8
O=C(NCCS(=O)(=O)N1CCN(c2ccc(F)cc2)CC1)c1ccco1	-15.6	137.7	22.2*	-16.6
O=C(Cc1ccccc1)Nc1ccc(NC(=O)c2ccc(Br)cc2)cc1	6.4	143.3	2.2	-0.6
Cc1ccc(NC(=S)Nc2cccc3ccccc23)cc1F	9.0	189.5	16.1*	-5.1
CCOC(=O)c1c(-c2cccs2)csc1NC(=O)CN1CCOCC1	26.3	196.1	22.7*	0.4
Cc1ccc(C(=O)CSc2ccccn2)cc1	-3.7	264.5	11.0*	4.7
COc1ccccc1-c1cc(C(=O)N2CCN(S(=O)(=O)c3ccc(C)cc3)CC2)[nH]n1	9.4	177.4	0.3	9.5
O=c1c2c(ncn2C2CCCC2)n(Cc2ccccc2)c(=O)n1CCOc1ccccc1	-3.9	215.2	14.8*	6.1
Nc1ncccc1C(=O)OCC(=O)N1CCN(S(=O)(=O)c2ccc(Cl)cc2)CC1	0.7	261.6	-1.3	-17.3
Cc1cccc(OC(C)C(=O)Nc2nc(-c3ccncc3)cs2)c1 (stereo unspecified)	.	.	0.6	4.6
COC(=O)C(CC(=O)c1ccc(Cl)cc1)c1ccc(C)cc1 (stereo unspecified)	1.5	348.9	15.0*	14.7
N#Cc1c(-c2ccc(Cl)cc2)n(O)c2ccccc12	.	.	23.2*	2.8
O=C(Nc1ccc(Cl)cc1)C1=Cc2ccccc2OC1	-0.2	369.7	19.9*	11.6
COc1ccc(NC2CCCN(C(=O)CCc3scnc3C)C2)cc1 (stereo unspecified)	-1.9	433.1	14.1*	-6.9
O=C(CCN1C(=O)c2cccc3cccc(c23)C1=O)NCC1CCCO1 (stereo unspecified)	-0.1	427.6	1.2	-4.8
CCCN(CCC)Cc1c(C(=O)N/N=C/c2cccs2)nnn1-c1nonc1N	23.3	163.8	-13.2	7.3
O=C(Nc1ccc2ncccc2c1)c1cccc(Br)c1	12.6	153.8	22.4*	14.6
O=C(N/N=C/c1cccc(Oc2ccccc2)c1)c1ccc(O)cc1O	-3.1	425.9	31.1*	-4.9
CCC(C)(C)NC(=O)C(c1ccc(C)o1)N(Cc1ccc2c(c1)OCO2)C(=O)c1snc(C(N)=O)c1N (stereo unspecified)	-11.6	284.2	-2.0	-2.4
CC(C)(C)OC(=O)N1CCC[C@H]1c1nnc(SCC(=O)Nc2ccc(Br)cc2)o1	-1.2	i	29.2*	8.6
COc1ccc(N2CCOCC2)c(NC(=O)c2cccnc2)c1	13.8	210.4	1.7	-3.7
S=C(c1ccccc1)N1CCCc2ccccc21	-1.9	372.3	11.1*	10.1
Cc1ccc(C)c(S(=O)(=O)NC2CCSC2=O)c1 (stereo unspecified)	.	.	2.1	-5.9
CS(=O)(=O)c1ccc2nc(NC(=O)c3cccc(NS(=O)(=O)c4ccc(F)c(F)c4)c3)sc2c1	1.1	222.2	26.1*	19.5
CNC(=O)c1cc(Oc2ccc(NC(=O)Nc3ccc(Cl)c(C(F)(F)F)c3)cc2)ccn1	.	832.0	11.5*	2.3
O=C(COC(=O)c1ccc(Cl)c(S(=O)(=O)N2CCN(c3ccc(F)cc3)CC2)c1)Nc1cccc(Cl)c1	-1.2	0.0	25.3*	-1.0
COc1cccc(C=Nc2cc(C)cc(C)c2)c1O	-1.1	368.4	-4.1	-1.6
